These results are taken from ChEMBL document CHEMBL1129452, “Phenethylthiazolylthiourea (PETT) compounds as a new class of HIV-1 reverse transcriptase inhibitors. 2. Synthesis and further structure-activity relationship studies of PETT analogs” (J Med Chem, 1996).

Test [1] has as its system MT4. The test is described as follows: Inhibition of HIV-1(IIIB) variants (Ile100/Asn103) in HIV-1 MT-4 cells. It is filed as functional. The settings on record: Homo sapiens, read-out: ED50 (the source's name). Summed up:
(§1)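 MT-4 cells (human T cell line) in RPMI 1640 with 10% fetal calf serum, penicillin and streptomycin, seeded at 2 × 10⁴ cells/well. Infected with 10-20 TCID₅₀ of mutant HIV-1 IIIB per well, with the compound added at different concentrations. Incubated at 37 °C in CO₂. Cell viability read by XTT dye at day 5 or 6. Activity taken as the reduction in viral cytopathic effect, given as ED₅₀. Mutants were raised by passage in stepwise increasing concentrations of non-nucleoside RT inhibitors.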

Test [2] relates to MT4. Put plainly: Inhibition of mutant type (Ile100) HIV-1 (IIIB) replication in MT-4 cells. It is filed as functional. The settings on record: Homo sapiens, read-out: ED50 (the source's name). The method in brief:
as §1

In test [3] the test system is MT4. The test is described as follows: Inhibition of HIV-1(IIIB) variants (Ile100/Cys181) in HIV-1 MT-4 cells. It is filed as functional. The following applies: Homo sapiens, read-out: ED50 (the source's name). The method in brief: as §1
For test [4], the system named is MT4. Put plainly: Inhibition of mutant type (Cys181) HIV-1 (IIIB) replication in MT-4 cells. It is filed as functional. The following applies: Homo sapiens, read-out: ED50 (the source's name). The method in brief: as §1
Test [5] has as its target T1, Human immunodeficiency virus type 1 reverse transcriptase (Human immunodeficiency virus 1, UniProt Q72547). The test is described as follows: Tested for the inhibition of wild type HIV-1 (IIIB) RT.
Test [6] deals with MT4. Put plainly: Tested for the inhibition of wild type HIV-1 (IIIB) replication in MT-4 cells. It is filed as functional. The settings on record: Homo sapiens, read-out: ED50 (the source's name). Summed up:
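MT-4 human T cells in RPMI 1640 with 10% fetal calf serum, penicillin and streptomycin, seeded at 2 × 10⁴ cells/well and infected with 10-20 TCID₅₀ HIV-1 IIIB per well. Compounds were added over a concentration range and cultures kept at 37 °C in CO₂. Viability was read by XTT at day 5 or 6, and activity was taken as reduction of viral cytopathic effect.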

The target of test [7] is T1, Human immunodeficiency virus type 1 reverse transcriptase. The test is described as follows: Tested for the inhibition of mutant type (Cys181) HIV-1 (IIIB) RT.
The target is the same in test [8]. Put plainly: Tested for the inhibition of mutant type (Ile100) HIV-1 (IIIB) RT.
For test [9], the system named is MT4. Put plainly: Inhibition of HIV-1(IIIB) variants (Ile100/Cys181 in HIV-1 MT-4 cells. It is filed as functional. The settings on record: Homo sapiens, read-out: ED50 (the source's name). The method in brief: as §1
Test [10] relates to MT4. The test is described as follows: Inhibition of HIV-1(IIIB) variants (Ile100/Cys 181) in HIV-1 MT-4 cells. It is filed as functional. The settings on record: Homo sapiens, read-out: ED50 (the source's name). The method in brief: as §1

The structures appear in SMILES notation.

In the case of `COc1ccc(F)c(CC/N=C(\S)Nc2ccc(Br)cn2)c1C#N`, the EC50 with MT4 [1] was over 10000 nM; with MT4 [2], 250 nM; in the test on MT4 [3], over 10000 nM; in the test with MT4 [4] it was 40 nM; in the test on MT4 [6], 3 nM. For the same compound, the IC50 worked out at 1 nM in test [5], 50 nM in [7] and 50 nM in [8].

In the case of `Fc1ccoc1CC/N=C(\S)Nc1ccc(Cl)cn1`, the EC50 in the test with MT4 [1] was over 10000 nM; in the test with MT4 [2] it was 100 nM; in the test with MT4 [3] it was over 10000 nM; in the test on MT4 [4] it was 80 nM; in the test on MT4 [6], 7 nM. For the same compound, the IC50 in [5] came to 4 nM; in test [7], 140 nM; in test [8] it was 230 nM.

With `O=C1c2ccccc2C(=O)N1CCNC(=S)Nc1ccc(Cl)cn1`, the EC50 in the test with MT4 [1] is over 10000 nM; in the test with MT4 [9], 15000 nM; in the test with MT4 [2] it was 200 nM; in the test with MT4 [4], 40 nM; in the test on MT4 [6] it was 5 nM. In addition, the IC50 turned out to be 1 nM in test [5], 130 nM in [7] and 280 nM in [8].

For `CN(C)c1ccc(CC/N=C(\S)Nc2ccc(Br)cn2)c(F)c1C#N`, the EC50 is 5500 nM in the test on MT4 [1]; 7500 nM in the test with MT4 [9]; 150 nM with MT4 [2]; 20 nM with MT4 [4]; 13 nM with MT4 [6]. Further, the IC50 in [5] was determined as 8 nM; in test [7], 110 nM; in test [8], 210 nM.

Regarding `CCOc1ccc(F)c(CCNC(=S)Nc2ccc(Br)cn2)c1F`, the EC50 is over 10000 nM in the test on MT4 [1]; 100 nM with MT4 [2]; 1200 nM in the test on MT4 [3]; 6 nM in the test with MT4 [4]; 6 nM in the test with MT4 [6]. Further, the results for the IC50 in [5], in [7] and in test [8] were 4 nM, 20 nM and 170 nM, respectively.

On to `COc1ccc(OC)c(CCNC(=S)Nc2ccc(Cl)cn2)c1F`, for which the EC50 with MT4 [1] turned out to be 1000 nM; in the test on MT4 [2], 9 nM; in the test on MT4 [3], 1000 nM; with MT4 [4], 3 nM; in the test with MT4 [6] it was 2 nM. For the same compound, the values for the IC50 in test [5], in test [7] and in [8] were 1 nM, 54 nM and 80 nM, respectively.

On to `N#Cc1ccc(F)c(CC/N=C(\S)Nc2ccc(Cl)cn2)c1F`, for which the EC50 with MT4 [1] is over 10000 nM; in the test on MT4 [2], 800 nM; in the test with MT4 [10], over 10000 nM; with MT4 [4] it was 50 nM; in the test with MT4 [6], 6 nM. For the same compound, the values for the IC50 in [5], in test [7] and in [8] were 9 nM, 90 nM and 400 nM, respectively.

With `COc1ccc(F)c(F)c1CCNC(=S)Nc1ccc(Br)cn1`, the EC50 was over 10000 nM in the test on MT4 [1]; over 10000 nM in the test with MT4 [9]; 600 nM with MT4 [2]; 40 nM with MT4 [4]; 7 nM in the test with MT4 [6]. Moreover, the results for the half-maximal inhibitory concentration (IC50) in [5], in [7] and in test [8] were 3 nM, 4 nM and 50 nM, respectively.

`CCOc1ccc(OC)c(CCNC(=S)Nc2ccc(Cl)cn2)c1F`: the EC50 is over 10000 nM with MT4 [1]; 90 nM with MT4 [2]; over 10000 nM in the test with MT4 [3]; 9 nM in the test with MT4 [4]; 5 nM with MT4 [6]. The figures for the half-inhibitory concentration (IC50) in [5], in [7] and in test [8] were 5 nM, 34 nM and 160 nM, respectively.

As for `CCOc1ccc(F)c(F)c1CCNC(=S)Nc1ccc(Br)cn1`, the EC50 with MT4 [1] is over 10000 nM; in the test with MT4 [2] it was 1500 nM; with MT4 [3] it was over 10000 nM; with MT4 [4], 200 nM; in the test with MT4 [6], 7 nM. Also, the half-maximal inhibitory concentration (IC50) in [5] turned out to be 5 nM; in [7] it was 10 nM; in test [8], 20 nM.

For the compound `CCOc1ccc(F)c(CC/N=C(\S)Nc2ccc(Br)cn2)c1C#N`, the EC50 with MT4 [1] was over 10000 nM; in the test with MT4 [2], 40 nM; with MT4 [3], 3000 nM; in the test on MT4 [4] it was 5 nM; in the test with MT4 [6] it was 4 nM. Besides, the IC50 in test [5] is 2 nM; in test [7] it was 210 nM; in [8], 140 nM.
